Laboratory results taken from article PMC4524557 (RSC advances, 2015).
In brackets after ≈: the same amount, converted by molar mass.

Columns and labels:
[1] = test system: S. aureus USA300 biofilms; assay: Inhibition of biofilm formation; type: cell-based, Staphylococcus aureus; conditions: USA300, between 3.1 and 12.5 μM
Klebsiella pneumoniae = assay: MIC determination; type: cell-based; conditions: K. pneumoniae
[2] = test system: Staphylococcus aureus USA200; assay: MIC determination; type: cell-based; conditions: USA200, read-out: MIC USA200
[3] = test system: S. aureus USA400 biofilms; assay: Disruption of established 24 h biofilms; type: cell-based, Staphylococcus aureus
[4] = test system: Pseudomonas aeruginosa PAO1; assay: MIC determination; type: cell-based; conditions: PAO1, read-out: MIC PA
[5] = test system: Staphylococcus aureus USA300; assay: MIC determination; type: cell-based; conditions: USA300, read-out: MIC SA
[6] = test system: Staphylococcus aureus USA400; assay: MIC determination; type: cell-based; conditions: USA400, read-out: MIC USA400
[7] = test system: S. aureus USA400 biofilms; assay: Inhibition of biofilm formation; type: cell-based, Staphylococcus aureus; conditions: USA400, all tested concentrations from 1.56 to 12.5 μM
[8] = test system: S. aureus USA300 biofilms; assay: Disruption of established 24 h biofilms; type: cell-based, Staphylococcus aureus; conditions: USA300 24 h biofilm
Outline: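 USA300 from log phase was grown in wells for 24 h at 37°C to form biofilms, then washed with saline. The 10X test compound, alone or with daptomycin or vancomycin, was added with fresh TSB for another 24 h at 37°C. In combinations the test compound ran 1.56-0.20 µM and the antibiotic 6.25-0.78 µM. Daptomycin medium had 2 mM Ca2+. Wells got fresh TSB plus XTT for 2 h at 37°C, then A450 was read as % of untreated biofilm.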

[9] = test system: Staphylococcus aureus Mu50; assay: MIC determination; type: cell-based; conditions: MU50, read-out: MIC Mu50
[10] = test system: Staphylococcus aureus UAMS-1; assay: MIC determination; type: cell-based; conditions: UAMS1, read-out: MIC UAMS-1
[11] = test system: S. aureus USA200 biofilms; assay: Disruption of established 24 h biofilms; type: cell-based, Staphylococcus aureus; conditions: USA200, at 6.25 μM
[12] = test system: S. aureus UAMS-1 biofilms; assay: Disruption of established biofilms; type: cell-based, Staphylococcus aureus; conditions: UAMS-1, at 6.25 μM
biofilm = conditions: lower concentrations ineffective; cited from earlier work

| Compound | inhibition of biofilm growth [1] | MIC KP (Klebsiella pneumoniae) | MIC [2] | concentration disrupting established biofilms [3] | MIC [4] | MIC [5] | MIC [6] | inhibition of biofilm formation [7] | biofilm disruption alone ([8]; 3.1 μM vancomycin by itself) | biofilm disruption by combination ([8]; 3.1 μM vancomycin with 0.20 μM C14-RRR) | MIC [9] | MIC [10] | established biofilms disrupted [11] | established biofilms disrupted [12] | concentration with anti-biofilm activity (biofilm) |
| --- | --- | --- | --- | --- | --- | --- | --- | --- | --- | --- | --- | --- | --- | --- | --- |
| CN[C@H](CC(C)C)C(=O)N[C@H]1C(=O)N[C@@H](CC(N)=O)C(=O)N[C@H]2C(=O)N[C@H]3C(=O)N[C@H](C(=O)N[C@H](C(=O)O)c4cc(O)cc(O)c4-c4cc3ccc4O)[C@H](O)c3ccc(c(Cl)c3)Oc3cc2cc(c3O[C@@H]2O[C@H](CO)[C@@H](O)[C@H](O)[C@H]2O[C@H]2C[C@](C)(N)[C@H](O)[C@H](C)O2)Oc2ccc(cc2Cl)[C@H]1O [Vancomycin] | 80% | > 25 µM | 0.35 µM (≈ 0.507 µg/mL) | 6.2 to 12.5 µM | > 25 µM | 0.78 µM (≈ 1.13 µg/mL) | 0.78 µM (≈ 1.13 µg/mL) | 100% | unable to completely disrupt the biofilm | disrupt nearly all the biofilms | 1.56 µM (≈ 2.26 µg/mL) | > 12.5 µM | 80% | ~ 70% |  |
| CCCCCCCCCC(=O)N[C@@H](Cc1c[nH]c2ccccc12)C(=O)N[C@H](CC(N)=O)C(=O)N[C@@H](CC(=O)O)C(=O)N[C@@H]1C(=O)NCC(=O)N[C@@H](CCCN)C(=O)N[C@@H](CC(=O)O)C(=O)N[C@H](C)C(=O)N[C@@H](CC(=O)O)C(=O)NCC(=O)N[C@H](CO)C(=O)N[C@@H]([C@H](C)CC(=O)O)C(=O)N[C@@H](CC(=O)c2ccccc2N)C(=O)O[C@@H]1C [Daptomycin] | 80% |  | 0.78 µM (≈ 1.26 µg/mL) | 6.2 to 12.5 µM |  | 0.78 µM (≈ 1.26 µg/mL) | 0.78 µM (≈ 1.26 µg/mL) | 100% |  |  | 3.1 µM (≈ 5.02 µg/mL) | > 12.5 µM | 80% | ~ 70% | 5 mg/mL |
